Bridge positions count the residues as written; N and C are the ends. Square brackets hold non-standard residues; d marks the D form. Peptide text beside a SMILES is read from it. Pen = CC(C)(S)[C@H](N)C(=O)O; Sar = CNCC(=O)O
target: Type-1 angiotensin II receptor (Bos taurus) (UniProt P25104); experiment: Binding affinity was determined against Angiotensin II receptor, type 1
Sequence (P25104 whole entry, looked up): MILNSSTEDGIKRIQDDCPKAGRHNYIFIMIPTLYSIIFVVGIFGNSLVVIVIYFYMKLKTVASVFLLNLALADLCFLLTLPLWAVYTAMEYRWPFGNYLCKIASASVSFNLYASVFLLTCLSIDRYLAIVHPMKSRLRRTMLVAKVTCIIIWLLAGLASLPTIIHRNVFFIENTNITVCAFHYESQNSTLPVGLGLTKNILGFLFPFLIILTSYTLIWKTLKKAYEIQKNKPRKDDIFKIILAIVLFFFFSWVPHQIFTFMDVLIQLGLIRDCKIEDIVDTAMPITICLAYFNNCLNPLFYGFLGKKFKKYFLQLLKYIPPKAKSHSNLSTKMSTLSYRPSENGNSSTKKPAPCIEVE

**Q.** `CNCC(=O)N[C@@H](CCCNC(=N)N)C(=O)N[C@H](C(=O)N[C@@H](Cc1ccc(O)cc1)C(=O)N[C@H]1CCSS[C@@H]2C[C@@H](C(=O)N[C@@H](Cc3ccccc3)C(=O)O)N(C2)C(=O)[C@H](Cc2cnc[nH]2)NC1=O)C(C)C` was tested. Which Kd did it give?
**A.** The Kd was 750 nM.

**Q.** `CNCC(=O)N[C@@H](CCCN=C(N)N)C(=O)N[C@H](C(=O)N[C@H](Cc1ccc(O)cc1)C(=O)N[C@@H]1CCC(=O)N[C@@H]2C[C@H](C(=O)N[C@H](Cc3ccccc3)C(=O)O)N(C2)C(=O)[C@@H](Cc2c[nH]cn2)NC1=O)C(C)C` was tested. Which Kd did it give?
**A.** The Kd was greater than 10000 nM.

**Q.** Which Kd does the source give for `CNCC(=O)N[C@@H](CCCNC(=N)N)C(=O)N[C@H](C(=O)N[C@@H](Cc1ccc(O)cc1)C(=O)N[C@@H]1CSS[C@@H]2C[C@H](C(=O)N[C@@H](Cc3ccccc3)C(=O)O)N(C2)C(=O)[C@@H](Cc2cnc[nH]2)NC1=O)C(C)C` here?
**A.** Its Kd is 2300 nM.

**Q.** `CNCC(=O)N[C@@H](CCCNC(=N)N)C(=O)N[C@H](C(=O)N[C@@H](Cc1ccc(O)cc1)C(=O)N[C@@H]1CC(=O)N[C@@H]2C[C@H](C(=O)N[C@@H](Cc3ccccc3)C(=O)O)N(C2)C(=O)[C@@H](Cc2cnc[nH]2)NC1=O)C(C)C` was tested. Which Kd did it give?
**A.** Its Kd is greater than 10000 nM.

**Q.** `CNCC(=O)N[C@@H](CCCNC(=N)N)C(=O)N[C@H](C(=O)N[C@@H](Cc1ccc(O)cc1)C(=O)N[C@H]1CSS[C@@H]2C[C@@H](C(=O)N[C@@H](Cc3ccccc3)C(=O)O)N(C2)C(=O)[C@H](Cc2cnc[nH]2)NC1=O)C(C)C` was tested. Which Kd did it give?
**A.** The Kd was greater than 10000 nM.

**Q.** How did the Kd turn out when `CNCC(=O)N[C@@H](CCCNC(=N)N)C(=O)N[C@H](C(=O)N[C@H](Cc1ccc(O)cc1)C(=O)N1CCC[C@H]1C(=O)N[C@@H](Cc1cnc[nH]1)C(=O)N1CCC[C@H]1C(=O)N[C@@H](Cc1ccccc1)C(=O)O)C(C)C` was run?
**A.** The Kd was 58 nM.

**Q.** With `CNCC(=O)N[C@@H](CCCNC(=N)N)C(=O)N[C@H](C(=O)N[C@@H](Cc1ccc(O)cc1)C(=O)N[C@@H]1CCSS[C@@H]2C[C@H](C(=O)N[C@@H](Cc3ccccc3)C(=O)O)N(C2)C(=O)[C@@H](Cc2cnc[nH]2)NC1=O)C(C)C` as the molecule, how does the Kd read?
**A.** Its Kd is 20 nM.

**Q.** Which Kd does the source give for `CNCC(=O)N[C@@H](CCCNC(=N)N)C(=O)N[C@H](C(=O)N[C@@H](Cc1ccc(O)cc1)C(=O)N[C@H]1CSSC(C)(C)[C@@H](C(=O)N[C@@H](Cc2ccccc2)C(=O)O)NC(=O)[C@H](Cc2cnc[nH]2)NC1=O)C(C)C` (H-[Sar]RVYCH[Pen]F-OH; disulfide 5-7) here?
**A.** The Kd was greater than 10000 nM.

species: Oryctolagus cuniculus; experiment: Activity of compound in contraction assays performed using isolated rabbit aorta; assay type: functional
Method in brief: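 Rings (5 mm) cut from excised aorta, cleaned of adipose tissue, hung in 5 mL organ baths of continuously oxygenated Krebs solution at 37 °C, changed every 15 min. Initial tension 2 g, readjusted until stable (about 90 min equilibration) before testing.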

**Q.** `CNCC(=O)N[C@@H](CCCN=C(N)N)C(=O)N[C@H](C(=O)N[C@H](Cc1ccc(O)cc1)C(=O)N1CCC[C@H]1C(=O)N[C@@H](Cc1c[nH]cn1)C(=O)N1CCC[C@H]1C(=O)N[C@@H](Cc1ccccc1)C(=O)O)C(C)C` was tested. Which EC50 did it give?
**A.** The EC50 was 94 nM.

**Q.** `CNCC(=O)N[C@@H](CCCNC(=N)N)C(=O)N[C@H](C(=O)N[C@@H](Cc1ccc(O)cc1)C(=O)N[C@@H]1CCSS[C@@H]2C[C@H](C(=O)N[C@@H](Cc3ccccc3)C(=O)O)N(C2)C(=O)[C@@H](Cc2cnc[nH]2)NC1=O)C(C)C` was tested. Which EC50 did it give?
**A.** The EC50 was 1770 nM.

**Q.** `CNCC(=O)N[C@@H](CCCN=C(N)N)C(=O)N[C@H](C(=O)N[C@@H](Cc1ccc(O)cc1)C(=O)N[C@H](C(=O)N[C@@H](Cc1c[nH]cn1)C(=O)N1CCC[C@H]1C(=O)N[C@@H](Cc1ccccc1)C(=O)O)C(C)C)C(C)C` (H-[Sar]RVYVHPF-OH) was tested. Which EC50 did it give?
**A.** The EC50 was 0.35 nM.

**Q.** Which EC50 does the source give for `CC[C@H](C)[C@H](NC(=O)[C@H](Cc1ccc(O)cc1)NC(=O)[C@@H](NC(=O)[C@H](CCCNC(=N)N)NC(=O)[C@@H](N)CC(=O)O)C(C)C)C(=O)N[C@@H](Cc1cnc[nH]1)C(=O)N1CCC[C@H]1C(=O)N[C@@H](Cc1ccccc1)C(=O)O` [ANGIOTENSIN II] here?
**A.** The EC50 was 4.6 nM.

Reference: ChEMBL document CHEMBL1129368 (J Med Chem, 1996)
